Changes are numbered by the printed parent chain.

Usually EC90 stands for the concentration needed for an effect of 90%. What is called Tmax is the time at which the peak concentration occurs.

A short description of data set [1]: Resistance ratio of EC90 for NS5A A30T mutant in HCV genotype 3a infected in HuH7 replicon cells to EC90 for NS5A in HCV genotype 1a infected in HuH7 replicon cells. Type of data set: cell-based. On the technique in general: A replicon is a self-replicating genome or part of one, used to study replication in cells.
In data set [2] the target is T1, Nonstructural protein 5A (Hepatitis C virus) (UniProt Q5L478).
T1 sequence (whole entry): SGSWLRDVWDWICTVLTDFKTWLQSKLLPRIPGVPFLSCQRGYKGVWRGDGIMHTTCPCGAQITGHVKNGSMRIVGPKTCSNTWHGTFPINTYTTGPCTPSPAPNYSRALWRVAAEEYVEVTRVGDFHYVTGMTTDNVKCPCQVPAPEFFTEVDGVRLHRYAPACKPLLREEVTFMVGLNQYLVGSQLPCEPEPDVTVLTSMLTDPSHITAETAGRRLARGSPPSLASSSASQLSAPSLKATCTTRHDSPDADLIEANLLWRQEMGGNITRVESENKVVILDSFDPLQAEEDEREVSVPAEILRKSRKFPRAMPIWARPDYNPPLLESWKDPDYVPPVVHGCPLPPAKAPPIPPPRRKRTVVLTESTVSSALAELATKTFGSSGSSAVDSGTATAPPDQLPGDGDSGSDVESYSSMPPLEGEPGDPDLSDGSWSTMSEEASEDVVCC
Kind of data set: Inhibition of NS5A in HCV genotype 1b infected in HuH7 replicon cells assessed as decrease in viral replication after 3 days by RT-PCR method. The format is cell-based. Particulars: Hepatitis C virus subtype 1b.

Data set [3] can be described thus: Resistance ratio of EC90 for NS3 D168Y mutant in HCV genotype 1b infected in HuH7 replicon cells to EC90 for NS5A in HCV genotype 1a infected in HuH7 replicon cells.
The target in data set [4] is T1, Nonstructural protein 5A (Hepatitis C virus). Kind of data set: Inhibition of NS5A in HCV genotype 2a infected in HuH7 replicon cells assessed as decrease in viral replication after 3 days by RT-PCR method. Type of data set: cell-based. Particulars: Hepatitis C virus subtype 2a.
Data set [5] can be described thus: Drug level in Wistar Han rat at 10 mg/kg, po measured at 24 hrs by LC/MS method. The format is ADME, organism-based. Particulars: in vivo, read-out: Drug uptake. In a few lines:
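Male Wistar Han rats, two per dosing group, dosed orally at 10 mg/kg in 10% TWEEN. Plasma was separated from collected blood by centrifugation and analysed by LC/MS.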

Data set [6] concerns the target T1, Nonstructural protein 5A (Hepatitis C virus). Kind of data set: Inhibition of NS5A R81W mutant in HCV genotype 1a infected in HuH7 replicon cells assessed as decrease in viral replication after 3 days by RT-PCR method. Type of data set: cell-based. The conditions noted are these: Hepatitis C virus subtype 1a.
In data set [7] the test system is NS3 (Hepatitis C virus), A3EZJ3 [A156T]. As to the kind of experiment: Inhibition of NS3 A156T mutant in HCV genotype 1b infected in HuH7 replicon cells assessed as decrease in viral replication after 3 days by RT-PCR method. Type of data set: cell-based. Particulars: Hepatitis C virus subtype 1b.
Data set [8] addresses T1, Nonstructural protein 5A (Hepatitis C virus). Kind of data set: Inhibition of NS5A Q30R mutant in HCV genotype 1a infected in HuH7 replicon cells assessed as decrease in viral replication after 3 days by RT-PCR method. Type of data set: cell-based. Particulars: Hepatitis C virus subtype 1a.
Data set [9] shares this target. Kind of data set: Inhibition of NS5A K24R mutant in HCV genotype 1a infected in HuH7 replicon cells assessed as decrease in viral replication after 3 days by RT-PCR method. Type of data set: cell-based. The conditions noted are these: Hepatitis C virus subtype 1a.
In data set [10] the test system is Hepatitis C virus subtype 1a. Kind of data set: Resistance ratio of EC90 for NS5A A92P mutant in HCV genotype 1a infected in HuH7 replicon cells to EC90 for NS5A in HCV genotype 1a infected in HuH7 replicon cells. The format is cell-based.
In data set [11] the test system is Hepatitis C virus subtype 1a. As to the kind of experiment: Resistance ratio of EC90 for NS5A Y93N mutant in HCV genotype 1a infected in HuH7 replicon cells to EC90 for NS5A in HCV genotype 1a infected in HuH7 replicon cells. Type of data set: cell-based.
A short description of data set [12]: Tmax in Wistar Han rat at 300 mg/kg, po by LC/MS method. The conditions noted are these: in vivo. The format is ADME, organism-based. In outline:
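Single rising oral dose study in fed male Wistar Han rats, dosed PO in 10% TWEEN at the indicated doses. Plasma was obtained by centrifuging the blood, and compound levels were determined by LC/MS.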

Data set [13] concerns the target T1, Nonstructural protein 5A (Hepatitis C virus). As to the kind of experiment: Inhibition of NS5A P32L mutant in HCV genotype 4a infected in HuH7 replicon cells assessed as decrease in viral replication after 3 days by RT-PCR method. The format is cell-based. Particulars: Hepatitis C virus subtype 4a.
The nature of data set [14]: Resistance ratio of EC90 for NS5A L31V mutant in HCV genotype 3a infected in HuH7 replicon cells to EC90 for NS5A in HCV genotype 1a infected in HuH7 replicon cells. Type of data set: cell-based.
Data set [15] deals with Hepatitis C virus subtype 1a. As to the kind of experiment: Resistance ratio of EC90 for NS5A M28K mutant in HCV genotype 1a infected in HuH7 replicon cells to EC90 for NS5A in HCV genotype 1a infected in HuH7 replicon cells. Type of data set: cell-based.
A short description of data set [16]: Resistance ratio of EC90 for NS5A L31F mutant in HCV genotype 3a infected in HuH7 replicon cells to EC90 for NS5A in HCV genotype 1a infected in HuH7 replicon cells. The format is cell-based.
Data set [17] relates to T2, Nonstructural protein 5A (Hepatitis C virus), Q5L478 [Y93H].
T2 sequence (whole entry): T1 sequence (whole entry) with Y93H
Kind of data set: Inhibition of NS5A Y93H mutant in HCV genotype 3a infected in HuH7 replicon cells assessed as decrease in viral replication after 3 days by RT-PCR method. The conditions noted are these: Hepatitis C virus subtype 3a. Type of data set: cell-based.

In the case of `COC(=O)N[C@H](C(=O)N1CCC[C@H]1c1ncc(-c2cc(F)c3c(c2)O[C@@H](c2ccc(C4CC4)s2)n2c-3cc3cc(-c4cnc([C@@H]5CCCN5C(=O)[C@@H](NC(=O)OC)[C@@H]5CCOC(C)(C)C5)[nH]4)ccc32)[nH]1)C(C)C`, the Ratio is 1 in data set [1]; below 1 in data set [3]; below 1 in data set [10]; 16 in [11]; 762 in data set [14]; 100 in data set [15]. Besides, in data set [16], the Ratio was 69. The EC90 in data set [2] is 4.4 pM; in [4] it was 2.7 pM; in [6], 0.32 pM; in data set [7], 4 pM; in data set [8], 0.12 nM; in data set [9], 0.34 pM. Further, the EC90 in [13] was found to be 4.4 pM; in data set [17], 2.4 nM. Moreover, in data set [5], the concentration at 24 h lay in the range of 3 to 11 nM. In data set [12], the Tmax was 5 h.

The values are drawn from ChEMBL document CHEMBL4177770, “Discovery of MK-6169, a Potent Pan-Genotype Hepatitis C Virus NS5A Inhibitor with Optimized Activity against Common Resistance-Associated Substitutions” (J Med Chem, 2018).
